Assays:
Format in all cases: functional
Mus musculus [1] = experiment: Percent increase in life span of DBA2 mice after inoculation with L1210 leukemia intravenously at a dose of 60 mg/kg per day; conditions: route intravenous
Method in brief: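 Female DBA2 mice inoculated iv on day 0 with 10^4 L1210 cells; drugs given iv as sulfate salts in physiological saline, mostly once on day 1. %ILS from all deaths and survivors as (T/C × 100) − 100; survivors scored on days 30 and 60.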

Mus musculus [2] = experiment: Number of survivors on 60th day at dose 65 mg/kg/day in 10 mice implanted with P388 leukemia cell line; 7/9
Mus musculus [3] = experiment: Number of survivors on 30th day at dose 55 mg/kg/day in 10 mice implanted with P388 leukemia cell line for 1st scheduled day; 1/10
Mus musculus [4] = experiment: Number of survivors of DBA2 mice on 60th day after inoculation with L1210 leukemia cell line intravenously at a dose of 55 mg/kg/day; 0/10; conditions: route intravenous
Mus musculus [5] = experiment: Number of survivors on 60th day at dose 6 mg/kg/day in 7 mice implanted with P388 leukemia cell line for 1,8.15 scheduled days from Exp-2; 0/10
Mus musculus [6] = experiment: Number of survivors on 30th day at dose 8 mg/kg/day in 9 mice implanted with P388 leukemia cell line; 0 /9
Mus musculus [7] = experiment: Number of survivors on 30th day at dose 9 mg/kg/day in 10 mice implanted with P388 leukemia cell line; […]
Mus musculus [8] = experiment: Number of survivors of DBA2 mice on 30th day after inoculation with L1210 leukemia cell line intravenously at a dose of 2 mg/kg/day; 0/10; conditions: route intravenous
Mus musculus [9] = experiment: Number of survivors of DBA2 mice on 30th day after inoculation with L1210 leukemia cell line intravenously at a dose of 1 mg/kg/day; 0/10; conditions: route intravenous
Mus musculus [10] = experiment: Number of survivors on 60th day at dose 2 mg/kg/day in 7 mice implanted with P388 leukemia cell line for 1,8,15 scheduled days; 0/11
Mus musculus [11] = experiment: Percent increase in life span at dose 2.5 mg/kg/day in 7 mice implanted with P388 leukemia cell line for 1,8,15 scheduled days from Exp-2

## CCOC(=O)[C@H](Cc1c[nH]c2ccccc12)NC(=O)[C@@]1(O)[C@H](O)[C@]2(CC)C=CCN3CC[C@@]4(c5cc([C@@]6(C(=O)OC)C[C@H]7C[N@](CCc8c6[nH]c6ccccc86)C[C@](O)(CC)C7)c(OC)cc5N(C)[C@@]14C)[C@@H]32
Mus musculus [1]
  ILS at 60 mg/kg/day: 58%
Mus musculus [2]
  Survivors: 7
Mus musculus [3]
  Survivors: 1
Mus musculus [4]
  Survivors: 0

## CCOC(=O)[C@@H](NC(=O)[C@@]1(O)[C@H](O)[C@]2(CC)C=CCN3CC[C@@]4(c5cc([C@@]6(C(=O)OC)C[C@H]7C[N@](CCc8c6[nH]c6ccccc86)C[C@](O)(CC)C7)c(OC)cc5N(C)[C@@]14C)[C@@H]32)[C@@H](C)CC
Mus musculus [5]
  Survivors: 0

## CC[C@]1(O)C[C@@H]2CN(CCc3c([nH]c4ccccc34)[C@@](C(=O)OC)(c3cc4c(cc3OC)N(C)[C@H]3[C@@](O)(C(=O)OC)[C@H](OC(C)=O)[C@]5(CC)C=CCN6CC[C@]43[C@@H]65)C2)C1 [VINBLASTINE]
Mus musculus [6]
  Survivors: 0
Mus musculus [7]
  Survivors: 1

## CC[C@]1(O)C[C@H]2CN(CCc3c([nH]c4ccccc34)[C@@](C(=O)OC)(c3cc4c(cc3OC)N(C=O)[C@H]3[C@@](O)(C(=O)OC)[C@H](OC(C)=O)[C@]5(CC)C=CCN6CC[C@]43[C@@H]65)C2)C1 [VINCRISTINE]
Mus musculus [8]
  Survivors: 0
Mus musculus [9]
  Survivors: 0

## CC[C@]1(O)C[C@@H]2CN(CCc3c([nH]c4ccccc34)[C@@](C(=O)OC)(c3cc4c(cc3OC)N(C)[C@H]3[C@@](O)(C(N)=O)[C@H](O)[C@]5(CC)C=CCN6CC[C@]43[C@@H]65)C2)C1 [VINDESINE]
Mus musculus [10]
  Survivors: 0
Mus musculus [11]
  ILS at 2.5 mg/kg/day: 13%
